Laboratory results published in the EternaBench riboswitch data.

Tested on: MS2 coat protein
Assay: apparent Kd, MS2 coat protein; higher = weaker binding; RNA-MaP array; FMN 200 µM where present
How it was run: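 The apparent Kd is the median of filtered binding-curve fits, one per cluster, to green signal normalised to red-channel RNA signal and control-cluster median Fmax. The clusters were on Illumina sequencing chips, and stalled E. coli RNA polymerase had transcribed the designs on them. Titration used SNAP-549-labelled MS2 coat protein from 0.7 or 1.5 nM, doubling to 3 µM, without and then with constant ligand, in 100 mM Tris-HCl pH 7.5, 80 mM KCl, 4 mM MgCl2, BSA, DTT, yeast tRNA and Tween-20.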

[1] = designed as: ON switch for flavin mononucleotide, no ligand
[2] = ligand present: flavin mononucleotide, designed as: ON switch for flavin mononucleotide
[3] = designed as: OFF switch for flavin mononucleotide, no ligand
[4] = ligand present: flavin mononucleotide, designed as: OFF switch for flavin mononucleotide

Sequence: GCGUUCUUGUAGAAGGUACAUACGACAUCUUAUAAACGCUUGACACAUGAGGAUCACCCAUGUUGUAAGGAUAUACAUGAACGC
- apparent Kd [1]: 0.00682 µM
- apparent Kd [2]: 0.00703 µM

Sequence: GCGUUCUUGUAGAAGGUACCUUCAACAUAUUAUAAACGCUAGACACAUGAGGAUCACCCAUGUUGUAAGGAUAUACAUGAACGC
- apparent Kd [1]: 0.0167 µM
- apparent Kd [2]: 0.0135 µM

Sequence: GCGUUGAACGAGAAGGCCAAUACAUGAGGAUCACCCAUGUUAAGAUGUUUUGGAGGAUAUCGUACGUCGUCUCAUGAGCAACGC
- apparent Kd [3]: 0.00621 µM
- apparent Kd [4]: 0.00703 µM

Sequence: GCGUUUUAUGCAGGAUAUUGUAAUUUAUUACUACAAGAAGGGCAAUACAUGAGGAUCACCCAUGUCAGCAUGGUUUUUAAGUUC
- apparent Kd [3]: 0.0204 µM
- apparent Kd [4]: 0.0259 µM

Sequence: GCUAAGCGAAUCAAGAUGGAUAGAACAUGAGGAUCACCCAUGUAGGAUAUGCUACACAAAGUGUAGCAGAAGGACAAGCUUAGC
- apparent Kd [3]: 0.0199 µM
- apparent Kd [4]: 0.0335 µM

Sequence: GCUACAUAUAUUAAGUAUGAUUAACUAGAAGGUAGAUACAUGAGGAUCACCCAUGUUAAGAGUUCUAAGGAUAUAGUUUGUAGC
- apparent Kd [1]: 0.113 µM
- apparent Kd [2]: 0.0566 µM

Sequence: GCUAGGAUGUGAGGAUAUGCUGAGGAUACUUCAGCAGAAGGCACAUGAGGAUCACCCAUGUACACUUAUCAUAAAUACCCUAGC
- apparent Kd [3]: 0.0127 µM
- apparent Kd [4]: 0.0162 µM

Sequence: GCUAGUAUUGCAGGAUAUUGAGAAUAAUUAUGGCAAGAAGGGCAUAACAUGAGGAUCACCCAUGUAUUCCUUAGUGAUACUAGC
- apparent Kd [3]: 0.00907 µM
- apparent Kd [4]: 0.00833 µM

Sequence: GCUAGUAUUGCAGGAUAUUGUGAAUAAUUAUUUCAAGAAGGGCAUAACAUGAGGAUCACCCAUGUCUUCCUUUUGAAUACUAGC
- apparent Kd [3]: 0.00695 µM
- apparent Kd [4]: 0.00651 µM

Sequence: GCUAGUAUUGCAGGAUAUUGUGAAUAAUUAUUUCAAGAAGGGCAUUACAUGAGGAUCACCCAUGUCAUCCUUUUGAAUACUAGC
- apparent Kd [3]: 0.00567 µM
- apparent Kd [4]: 0.00763 µM

Sequence: GCUAUCGAUGUAGGAUAUGCUAGGGAAACCCUGGCAGAAGGACAUGAGGAUCACCCAUGUCAAUGGAUGAAGAGAAGAGAUGGC
- apparent Kd [3]: 0.0278 µM
- apparent Kd [4]: 0.122 µM

Sequence: GCUAUCGUUGUAGGAUAUGCUUGCCAAAGGCGAGCAGAAGGACAUGAGGAUCACCCAUGUCAGUGGUUGAAGAGAAGAGAUGGC
- apparent Kd [3]: 0.027 µM
- apparent Kd [4]: 0.0615 µM

Sequence: GCUCGAUGCGCUGAGCACAUGAGGAUCACCCAUGUAAAUGGUCAGGAUAUUUACGUGCUUUAUGUAGAGAAGGGACUAUCGAGC
- apparent Kd [1]: 0.63 µM
- apparent Kd [2]: 0.0593 µM

Sequence: GCUCGAUGUGCUGAAAACAUGAGGAUCACCCAUGUAAAUGGUCAGGAUAUUUACGUGCUUUAUGUAGAGAAGGGACCAUCGAGC
- apparent Kd [1]: 0.2 µM
- apparent Kd [2]: 0.0309 µM

Sequence: GCUCGGCCAAAAUAAAACGACGCGAAGGAUAUACACCUGGGUACUCCUACAUGAGGAUCACCCAUGUAGAAGGUCGCGGGCUUG
- apparent Kd [3]: 0.045 µM
- apparent Kd [4]: 0.0464 µM

Sequence: GCUCUGGCAUGAGGAUAUGGUCAGCUUUGCUGACCAGAAGGCAUGUCAAUAGACAUGAGGAUCACCCAUGUAGUUAACAGAGCA
- apparent Kd [1]: 0.538 µM
- apparent Kd [2]: 0.0373 µM

Sequence: GCUGACGAUGUAGGAUAUCUCGACGAUAAGUCGAGAGAAGGACAUGAGGAUCACCCAUGUCUCAAAACGUCAGCGAGGAAACUC
- apparent Kd [3]: 0.0164 µM
- apparent Kd [4]: 0.0174 µM

Sequence: GCUGCAUAGGCAGGAUAUGCAAAAGCAGAUGCAAAGCAUCUGCAAUAAACAUGAGGAUCACCCAUGUAGAAGGGCCUGUGCAGU
- apparent Kd [3]: 0.0208 µM
- apparent Kd [4]: 0.0194 µM

Sequence: GCUGCAUAGGCAGGAUAUGCAAUAAUUUAAAUAAAAUAUAAUAAAUUAACAUGAGGAUCACCCAUGUAGAAGGGCCUGUGCAGU
- apparent Kd [3]: 0.0198 µM
- apparent Kd [4]: 0.0192 µM

Sequence: GCUGCUAUCGCAGGAUAUUACAUGGGAAAUAAAACAUGAGGAUCACCCAUGUAAAAUAUCGUAAAUAAGAAGGGCGAUAGCAGC
- apparent Kd [1]: 0.0846 µM
- apparent Kd [2]: 1.18 µM

Sequence: GCUUGAGCUGUGAGGAUAUGAGUUCGGAAAUGAGCUUAGAAGGCACAUGAGGAUCACCCAUGUAAGGUUCGAGU
- apparent Kd [3]: 0.038 µM
- apparent Kd [4]: 0.0177 µM

Sequence: GCUUGUGUUGAGGAUAUGCGCCGGCUCGCUGGCGCAGAAGGCGGCACAUGAGGAUCACCCAUGUCAGUUCGCGA
- apparent Kd [3]: 0.0275 µM
- apparent Kd [4]: 0.255 µM

Sequence: GCUUUACUGGUCAGGAUAUACAUUUGCUACUCUUUGUAGAAGGGACAUGAGGAUCACCCAUGUACUUUACAUUC
- apparent Kd [3]: 0.0153 µM
- apparent Kd [4]: 0.0166 µM

Sequence: GGAACUCAUGUAGGAUAUGCAUGGCGAAGCUACGCAGAAGGACAUGAGGAUCACCCAUGUUCUAGCGUCUGGAGACAGAUGCAA
- apparent Kd [3]: 0.174 µM
- apparent Kd [4]: 0.126 µM

Sequence: GGAAUAAAUGCAGGAUAUACGUGGAAAGCCUUCAACAUGAGGAUCACCCAUGUAGAAGGGCAUCUCCCGACCGAAUCGGAUCUC
- apparent Kd [3]: 0.00572 µM
- apparent Kd [4]: 0.00625 µM

Sequence: GGAAUACAUGAGGAUCACCCAUGUAAGGAUAUGCUGAUUAACACGGAAUAAUUAUGCAGCAGAAGGUACAAAGG
- apparent Kd [3]: 0.113 µM
- apparent Kd [4]: 0.0911 µM

Sequence: GGACACCGAUCAGGAUAUACACGGCAUUCCAGAAACAUGAGGAUCACCCAUGUAGAAGGGAUCUGCGUCCUAAACAUAUCCAUU
- apparent Kd [3]: 0.00512 µM
- apparent Kd [4]: 0.00928 µM
